Laboratory results as given in ChEMBL document CHEMBL1140145, “Identification of non-nucleoside DNA synthesis inhibitors of vaccinia virus by high-throughput screening” (J Med Chem, 2008).
Calls of active or inactive are those of the source. No cut-off for these calls is given here.

How the values were obtained:
Vaccinia virus [1] = assay: Inhibition of Vaccinia virus DNA synthesis in by rapid plate assay; assay type: functional, organism-based; settings: Orthopoxvirus vaccinia
[2] = Cytotoxicity against african green monkey BSC1 cells up to 200 uM after 20 to 120 hrs WST-1 based assay; assay type: cell-based; settings: chlorocebus aethiops, bsc-1
In short: (§1)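 Uninfected BS-C-1 cells in phenol red-free medium, seeded 5000 (20 h), 1000 (3-day) or 200 (5-day) cells/well, exposed next day to compound in two-fold serial dilutions (top 200 µM; 1% DMSO final) at 37°C. WST-1 added 30 min, A450 read. Triplicates; percent cytotoxicity vs DMSO fitted four-parameter sigmoidal for TC50.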

Vaccinia virus [3] = assay: Antiviral activity against Vaccinia virus WR in BSC1 cells assessed as reduction in plaque formation up to 200 uM after 20 hrs; assay type: functional, organism-based; settings: Orthopoxvirus vaccinia, BSC-1
Vaccinia virus [4] = assay: Antiviral activity against Vaccinia virus WR in BSC1 cells assessed as protection from virus-induced lysis of cell monolayer up to 200 uM after 20 hrs; assay type: functional, organism-based; settings: Orthopoxvirus vaccinia, BSC-1
[5] = Cytotoxicity against african green monkey BSC1 cells after 120 hrs WST-1 based assay; assay type: cell-based, BSC-1; settings: chlorocebus aethiops, read-out: TC50; in short: as §1
Vaccinia virus [6] = assay: Antiviral activity against Vaccinia virus WR in BSC1 cells assessed as reduction in plaque formation after 20 hrs; assay type: functional, organism-based; settings: Orthopoxvirus vaccinia, BSC-1, 20 h
[7] = Cytotoxicity against african green monkey BSC1 cells after 20 hrs WST-1 based assay; assay type: cell-based, BSC-1; settings: chlorocebus aethiops, read-out: TC50; in short: as §1
Vaccinia virus [8] = assay: Antiviral activity against Vaccinia virus WR in BSC1 cells assessed as retention of antiviral potency by measuring exogenous double stranded DNA trapping; assay type: functional, organism-based; settings: Orthopoxvirus vaccinia, BSC-1
[9] = Cytotoxicity against african green monkey BSC1 cells after 72 hrs WST-1 based assay; assay type: cell-based, BSC-1; settings: chlorocebus aethiops, read-out: TC50; in short: as §1
[10] = Selectivity index, TC50 for african green monkey BSC1 cells after 20 hrs to EC50 for Vaccinia virus WR in BSC1 cells after 20 hrs by cell protection assay; assay type: toxicity, cell-based, BSC-1; settings: read-out: Selectivity Index
Vaccinia virus [11] = assay: Antiviral activity against Vaccinia virus WR in BSC1 cells assessed as protection from virus-induced lysis of cell monolayer after 20 hrs; assay type: functional, organism-based; settings: Orthopoxvirus vaccinia, BSC-1, 20 h
[12] = Selectivity index, TC50 for african green monkey BSC1 cells after 72 hrs to EC50 for Vaccinia virus WR in BSC1 cells after 72 hrs by cell protection assay; assay type: toxicity, cell-based, BSC-1; settings: read-out: Selectivity Index

Row | SMILES | IC50 (Vaccinia virus [1]) | Activity [2] | Activity (Vaccinia virus [3]) | Activity (Vaccinia virus [4]) | CC50 at 120 h [5] | EC50 (Vaccinia virus [6]) | CC50 at 20 h [7] | Activity (Vaccinia virus [8]) | CC50 at 72 h [9] | selectivity ratio at 20 h [10] | EC50 (Vaccinia virus [11]) | selectivity ratio at 72 h [12]
1 | O=C(NCCCN1CCCC1)c1cc2c(Cl)nc3ccccc3c2s1 | 10 µM | Toxic | inactive | inactive |  |  |  |  |  |  |  | 
2 | CC[n+]1cc(/C=C2\SC=CN2C)c(C)c2cc(OC)c3ccccc3c21 | 3.5 µM | Toxic | inactive | inactive |  |  |  |  |  |  |  | 
3 | Cc1ccc2c(Sc3ccc(Cl)cc3)c(C(=O)O)[nH]c2c1 | 43 µM |  |  |  | 120 µM | 75 µM | > 200 µM | Active | 174 µM | > 1.5 |  | 
4 | Cc1csc2c(N3CCN(C(=O)NC(C)(C)C)CC3)ncnc12 | 12 µM |  |  |  | 40 µM | 15 µM | 157 µM | Active |  | 3.1 | 50 µM | 
5 | Cc1ccc2nc(Cl)c3cc(C(=O)N(CCN(C)C)Cc4ccco4)sc3c2c1 | 10 µM | Toxic | inactive | inactive |  |  |  |  |  |  |  | 
6 | N/N=C1\CCCc2c1[nH]c1ccc(C(=O)NN)cc21 |  |  |  |  |  | 100 µM | > 200 µM | inactive | 35 µM |  | 193 µM | 
7 | O=C(O)Cn1c2ccc(Cl)cc2c2nc3ccccc3nc21 |  |  |  |  | 30 µM | 50 µM | > 100 µM | Active | 13 µM |  | 100 µM | 
8 | N=C1/C(=C/c2coc3ccccc3c2=O)C(=O)N=C2SC=NN12 | 75 µM |  |  |  | 50 µM |  | > 200 µM | Active | > 200 µM | > 1 |  | 
9 | CN(C)c1ccc(-c2cccc(-c3ccc(N(C)C)cc3)[o+]2)cc1 | 3 µM | Toxic | inactive | inactive |  |  |  |  |  |  |  | 
10 | Nc1ccn(C[C@@H](CO)OCP(=O)(O)O)c(=O)n1 [CIDOFOVIR] |  |  |  |  | 300 µM | 50 µM | > 500 µM | Active | > 500 µM | > 3.8 |  | 
11 | OC(CN1CCNCC1)Cn1c2ccc(Br)cc2c2cc(Br)ccc21 (stereo not given) | 6.3 µM | Toxic | inactive | inactive |  |  |  |  |  |  |  | 
12 | O=C(Nc1ccccc1C(=O)O)OCC1c2ccccc2-c2ccccc21 | 26 µM |  |  |  | 20 µM | 75 µM | > 200 µM | Active | 40 µM | > 1.9 |  | 
13 | CCS(=O)(=O)N1CCN=C1SCc1ccc(Cl)cc1Cl | 188 µM |  |  |  |  | 25 µM | 166 µM | Active |  |  | 90 µM | 
14 | CCN(CC)CCCNc1nc2cc(OC)c(OC)cc2c2nc(-c3ccccc3)nn12 | 5.9 µM | Toxic | inactive | inactive |  |  |  |  |  |  |  | 
15 | COc1ccc2c(c1)C=C/C(=C\c1sc3ccccc3[n+]1C)N2C.[Cl-] | 4 µM | Toxic | inactive | inactive |  |  |  |  |  |  |  | 
16 | Cc1c(/N=C/c2cc(Br)cc(Br)c2O)cccc1C(=O)O | 26 µM |  |  |  | 20 µM | 75 µM | > 200 µM | Active | 38 µM | > 2 | 100 µM | 
17 | CCOC(=O)c1c(NC(=O)/C=C/C(=O)O)sc(C)c1-c1ccccc1 | 374 µM |  |  |  |  | 25 µM | 159 µM | Active |  |  | 30 µM | 
18 | CCNc1nc(SCc2ccc(Cl)cc2)nc2sc3c(c12)CCN(C)C3 | 129 µM |  |  |  | 5 µM | 15 µM | 115 µM | Active |  | 2.6 | 45 µM | 
19 | Cc1cc(NCCN2CCCCC2)c2ccc3ccccc3c2n1 | 6 µM | Toxic | inactive | inactive |  |  |  |  |  |  |  | 
20 | CCOC(=O)c1cnc2c(C)c(C)ccc2c1NCCCN(C)C | 5 µM | Toxic | inactive | inactive |  |  |  |  |  |  |  | 

Row | SMILES | IC50 (Vaccinia virus [1]) | Activity [2] | Activity (Vaccinia virus [3]) | Activity (Vaccinia virus [4]) | CC50 at 120 h [5] | EC50 (Vaccinia virus [6]) | CC50 at 20 h [7] | Activity (Vaccinia virus [8]) | CC50 at 72 h [9] | selectivity ratio at 20 h [10] | EC50 (Vaccinia virus [11]) | selectivity ratio at 72 h [12]
21 | CC1CCCC(C)N1CCNc1nc2ccccc2c2nc(-c3ccccc3)nn12 (stereo not given) | 7.3 µM | Toxic | inactive | inactive |  |  |  |  |  |  |  | 
22 | CCOC(=O)CCc1c(CC(=O)OCC)c[nH]c1/C=N/O.Cl | 3.8 µM | Toxic | inactive | inactive |  |  |  |  |  |  |  | 
23 | CN(C)CC/N=c1\cc(-c2ccccc2)oc2ccc(Cl)cc12 | 6.7 µM | Toxic | inactive | inactive |  |  |  |  |  |  |  | 
24 | O=C(O)c1ccc(CS(=O)(=O)c2ccccc2)o1 | 7.4 µM | Toxic | inactive | inactive |  |  |  |  |  |  |  | 
25 | N=C1S/C(=C/c2ccco2)C(=O)N1c1nccs1 | 32 µM |  |  |  | 50 µM | 75 µM | > 100 µM | Active | > 100 µM | > 1.2 | 80 µM | 
26 | Cc1cc(/N=C/c2cc(Cl)cc(Cl)c2O)no1 | 30 µM |  |  |  | 20 µM | 75 µM | > 200 µM | Active | 50 µM | > 2.1 | 95 µM | 
27 | Cc1cc(OC(=O)c2ccco2)nc(SCc2c(Cl)cccc2Cl)n1 | 52 µM |  |  |  | > 100 µM | 75 µM | > 100 µM | Active | > 100 µM | > 2 | 100 µM | 
28 | CC1=CC(C)(C)N=C(Nc2nc(C)c3cc(C)cc(C)c3n2)N1 | 5.3 µM | Toxic | inactive | inactive |  |  |  |  |  |  |  | 
29 | CC(=O)n1c2ccccc2c2nc(C)sc21 | 111 µM |  |  |  | 75 µM | 100 µM | > 200 µM | Active | > 200 µM | > 1 |  | 
30 | CCC/N=c1\cc(-c2ccccc2)oc2ccc(C)cc12 |  |  |  |  | 10 µM | 25 µM | > 200 µM | inactive |  |  | 57 µM | 
31 | BrCc1ccc(-c2noc(-c3ccncc3)n2)cc1 | 1.3 µM | Toxic | inactive | inactive |  |  |  |  |  |  |  | 
32 | O=C1/C(=C/C2CCCO2)CC/C1=C\C1CCCO1 (stereo not given) | 239 µM |  |  |  | 50 µM | 50 µM | > 100 µM | Active | > 100 µM | > 1 | 100 µM | 
33 | CCn1c2ccccc2c2ccc(/C=N/n3cnnc3)cc21 | 131 µM |  |  |  | 3 µM | 50 µM | > 200 µM | Active | 36 µM | > 4 | 50 µM | 
34 | CCN1CCN(c2ccc(Nc3ccnc4cc5ccccc5cc34)cc2)CC1 | 0.5 µM | Toxic | inactive | inactive |  |  |  |  |  |  |  | 
35 | COc1ccc(-c2cc3ccccn3c2C(=O)c2cccnc2)c(OC)c1 | 25 µM |  |  |  | 60 µM | 100 µM | > 200 µM | inactive | 152 µM | > 2.3 | 87 µM | 
36 | CC(C)Nc1ccc(Nc2ccnc3cc4ccccc4cc23)cc1 | 4.1 µM | Toxic | inactive | inactive |  |  |  |  |  |  |  | 
37 | Cc1ccc2oc(-c3ccccc3)c/c(=N\CCO)c2c1 | 25 µM |  |  |  | 12 µM | 40 µM | > 200 µM | inactive |  | > 3.5 | 57 µM | 
38 | COC(=O)c1cccc2c1-c1ccccc1/C2=N\O | 108 µM |  |  |  | 20 µM | 10 µM | 127 µM | Active |  | 13.2 | 9.6 µM | 3.2
39 | COc1ccc2nc(NC(=N)N)nc(C)c2c1 | 7.4 µM | Toxic | inactive | inactive |  |  |  |  |  |  |  | 
40 | CN(C)CCc1cc2c(c3c1ccc1ccccc13)OCO2 | 5.4 µM | Toxic | inactive | inactive |  |  |  |  |  |  |  | 
